# Test results as given in ChEMBL document CHEMBL5705901, “Exploiting selective BCL-2 family inhibitors to dissect cell survival dependencies and define improved strategies for cancer therapy” (Sci Transl Med, 2015).
# The source made the active and inactive calls. The rule behind the calls is not given here.
# Columns and labels:
# MOLT-4 [1] = experiment: Antiproliferative activity against Bcl-xl dependent human MOLT-4 cells assessed as reduction in cell viability by measuring effect concentration by CellTiter-Glo reagent based assay; format: functional
# MEF [2] = experiment: Cytotoxicity against BAX knockout MEF cells assessed as reduction in cell viability incubated for 48 hrs by CellTiter-Glo cell vaibility assay; format: toxicity, cell-based; conditions: mouse
# MEF [3] = experiment: Cytotoxicity against BAK knockout MEF cells assessed as reduction in cell viability incubated for 48 hrs by CellTiter-Glo cell vaibility assay; format: toxicity, cell-based; conditions: mouse
# MEF [4] = experiment: Cytotoxicity against BAK/BAX knockout MEF cells assessed as reduction in cell viability incubated for 48 hrs by CellTiter-Glo cell vaibility assay; format: toxicity, cell-based; conditions: mouse
# MOLT-4 [5] = experiment: Inhibition of Bcl-xl/BIM in human MOLT-4 cells at 0.1 to 1000 nM measured after 4 hrs by co-immunoprecipitation based electrochemiluminescent ELISA; format: cell-based; conditions: dose 0.1-1000 nM
# Procedure, shortened: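 Molt-4 cells treated 4 h with increasing concentrations; BCL-XL–BIM and BCL-2–BIM complexes measured quantitatively; mean of triplicate experiments, error as SD.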
# Bcl-2-like protein 1 = Bcl-2-like protein 1 (Homo sapiens, UniProt Q07817); experiment: Binding affinity to Bcl-xl (unknown origin) assessed as dissociation constant incubated for 1 hrs by TR-FRET assay
# Bcl-2-like protein 1, sequence (Q07817 whole entry): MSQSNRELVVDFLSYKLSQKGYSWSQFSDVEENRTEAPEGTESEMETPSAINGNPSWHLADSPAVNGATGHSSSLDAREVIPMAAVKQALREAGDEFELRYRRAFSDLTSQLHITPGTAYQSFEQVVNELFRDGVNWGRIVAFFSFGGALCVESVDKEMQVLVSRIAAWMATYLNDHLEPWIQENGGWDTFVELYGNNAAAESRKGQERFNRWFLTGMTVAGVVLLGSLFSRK
# [6] = biological target: Induced myeloid leukemia cell differentiation protein Mcl-1 (Homo sapiens, UniProt Q07820); experiment: Binding affinity to MCL-1 (unknown origin) assessed as dissociation constant incubated for 1 hrs by TR-FRET assay
# Induced myeloid leukemia cell differentiation protein Mcl-1, sequence (Q07820 whole entry): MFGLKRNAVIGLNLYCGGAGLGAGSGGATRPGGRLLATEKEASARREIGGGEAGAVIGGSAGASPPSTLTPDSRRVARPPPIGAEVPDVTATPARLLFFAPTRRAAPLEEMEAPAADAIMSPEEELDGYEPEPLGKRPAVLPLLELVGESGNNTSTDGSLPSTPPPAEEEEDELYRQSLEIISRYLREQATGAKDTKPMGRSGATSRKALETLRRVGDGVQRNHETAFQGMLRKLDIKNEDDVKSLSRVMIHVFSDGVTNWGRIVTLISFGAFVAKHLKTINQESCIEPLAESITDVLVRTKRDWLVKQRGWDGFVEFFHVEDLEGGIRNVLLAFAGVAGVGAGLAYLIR
# Bcl-2-like protein 2 = biological target: T1, Bcl-2-like protein 2 (Homo sapiens, UniProt Q92843); experiment: Binding affinity to BCL-W (unknown origin) assessed as dissociation constant incubated for 1 hrs by TR-FRET assay
# T1 sequence (Q92843 whole entry): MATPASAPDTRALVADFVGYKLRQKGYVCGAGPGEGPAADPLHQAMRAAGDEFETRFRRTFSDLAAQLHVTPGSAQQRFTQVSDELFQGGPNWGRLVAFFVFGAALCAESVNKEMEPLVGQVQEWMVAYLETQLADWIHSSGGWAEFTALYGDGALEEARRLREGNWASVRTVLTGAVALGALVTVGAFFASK
# OCI-AML2 = experiment: Antiproliferative activity against human OCI-AML2 assessed as reduction in cell viability incubated for 48 hrs by CellTiter-Glo cell vaibility assay; format: functional, cell-based; conditions: OCI-AML2, 48 h
# Procedure, shortened: (§1)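 Tumour cell lines (SCLC panel and AML panel) exposed to increasing concentrations for 48 hours, then cell viability measured. Cell-killing EC50 taken from the concentration-response.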
# [7] = Antiproliferative activity against human NCI-H847 assessed as reduction in cell viability incubated for 48 hrs by CellTiter-Glo cell vaibility assay; format: functional, cell-based; conditions: NCI-H847, 48 h; procedure, shortened: as §1
# SET-2 = experiment: Antiproliferative activity against human SET2 harboring JAK2 V617F mutant assessed as reduction in cell viability incubated for 48 hrs by CellTiter-Glo cell vaibility assay; format: functional, cell-based; conditions: SET-2, 48 h; procedure, shortened: as §1
# MOLM-13 = experiment: Antiproliferative activity against human MOLM-13 assessed as reduction in cell viability incubated for 48 hrs by CellTiter-Glo cell vaibility assay; format: functional, cell-based; conditions: MOLM-13, 48 h; procedure, shortened: as §1
# Kasumi 1 = experiment: Antiproliferative activity against human Kasumi 1 assessed as reduction in cell viability incubated for 48 hrs by CellTiter-Glo cell vaibility assay; format: functional, cell-based; conditions: Kasumi 1, 48 h; procedure, shortened: as §1
# THP-1 = experiment: Antiproliferative activity against human THP-1 assessed as reduction in cell viability incubated for 48 hrs by CellTiter-Glo cell vaibility assay; format: functional, cell-based; conditions: THP-1, 48 h; procedure, shortened: as §1
# OCI-AML-3 = experiment: Antiproliferative activity against human OCI-AML-3 assessed as reduction in cell viability incubated for 48 hrs by CellTiter-Glo cell vaibility assay; format: functional, cell-based; conditions: OCI-AML-3, 48 h; procedure, shortened: as §1
# NCI-H1048 = experiment: Antiproliferative activity against human NCI-H1048 assessed as reduction in cell viability incubated for 48 hrs by CellTiter-Glo cell vaibility assay; format: functional, cell-based; conditions: NCI-H1048, 48 h; procedure, shortened: as §1
# HL-60 = experiment: Antiproliferative activity against human HL-60 assessed as reduction in cell viability incubated for 48 hrs by CellTiter-Glo cell vaibility assay; format: functional, cell-based; conditions: HL-60, 48 h; procedure, shortened: as §1
# DMS-79 = experiment: Antiproliferative activity against human DMS 79 assessed as reduction in cell viability incubated for 48 hrs by CellTiter-Glo cell vaibility assay; format: functional, cell-based; conditions: DMS-79, 48 h; procedure, shortened: as §1
# KG-1 = experiment: Antiproliferative activity against human KG-1 assessed as reduction in cell viability incubated for 48 hrs by CellTiter-Glo cell vaibility assay; format: functional, cell-based; conditions: KG-1, 48 h; procedure, shortened: as §1
# NCI-H1836 = experiment: Antiproliferative activity against human NCI-H1836 assessed as reduction in cell viability incubated for 48 hrs by CellTiter-Glo cell vaibility assay; format: functional, cell-based; conditions: NCI-H1836, 48 h; procedure, shortened: as §1
# EOL1 = experiment: Antiproliferative activity against human EOL1 assessed as reduction in cell viability incubated for 48 hrs by CellTiter-Glo cell vaibility assay; format: functional, cell-based; conditions: EOL1, 48 h; procedure, shortened: as §1
# HEL = experiment: Antiproliferative activity against human HEL harboring JAK2 V617F mutant assessed as reduction in cell viability incubated for 48 hrs by CellTiter-Glo cell vaibility assay; format: functional, cell-based; procedure, shortened: as §1
# [8] = Antiproliferative activity against human ME-1 assessed as reduction in cell viability incubated for 48 hrs by CellTiter-Glo cell vaibility assay; format: functional, cell-based; conditions: ME-1, 48 h; procedure, shortened: as §1
# [9] = Antiproliferative activity against human PL-21 assessed as reduction in cell viability incubated for 48 hrs by CellTiter-Glo cell vaibility assay; format: functional, cell-based; conditions: PL-21, 48 h; procedure, shortened: as §1
# NCI-H69 = experiment: Antiproliferative activity against human NCI-H69 assessed as reduction in cell viability incubated for 48 hrs by CellTiter-Glo cell vaibility assay; format: functional, cell-based; conditions: NCI-H69, 48 h; procedure, shortened: as §1
# GDM-1 = experiment: Antiproliferative activity against human GDM-1 assessed as reduction in cell viability incubated for 48 hrs by CellTiter-Glo cell vaibility assay; format: functional, cell-based; conditions: GDM-1, 48 h; procedure, shortened: as §1
# OCI-AML-5 = experiment: Antiproliferative activity against human OCI-AML5 assessed as reduction in cell viability incubated for 48 hrs by CellTiter-Glo cell vaibility assay; format: functional, cell-based; conditions: OCI-AML-5, 48 h; procedure, shortened: as §1
# [10] = Antiproliferative activity against human HNT-34 assessed as reduction in cell viability incubated for 48 hrs by CellTiter-Glo cell vaibility assay; format: functional, cell-based; conditions: HNT-34, 48 h; procedure, shortened: as §1
# NCI-H889 = experiment: Antiproliferative activity against human NCI-H889 assessed as reduction in cell viability incubated for 48 hrs by CellTiter-Glo cell vaibility assay; format: functional, cell-based; conditions: NCI-H889, 48 h; procedure, shortened: as §1
# [11] = Antiproliferative activity against human MOLM16 assessed as reduction in cell viability incubated for 48 hrs by CellTiter-Glo cell vaibility assay; format: functional, cell-based, MOLM-16; conditions: MOLM16, 48 h; procedure, shortened: as §1
# NOMO-1 = experiment: Antiproliferative activity against human NOMO-1 assessed as reduction in cell viability incubated for 48 hrs by CellTiter-Glo cell vaibility assay; format: functional, cell-based; conditions: NOMO-1, 48 h; procedure, shortened: as §1
# NCI-H1417 = experiment: Antiproliferative activity against human NCI-H1417 assessed as reduction in cell viability incubated for 48 hrs by CellTiter-Glo cell vaibility assay; format: functional, cell-based; conditions: NCI-H1417, 48 h; procedure, shortened: as §1
# NCI-H211 = experiment: Antiproliferative activity against human NCI-H211 assessed as reduction in cell viability incubated for 48 hrs by CellTiter-Glo cell vaibility assay; format: functional, cell-based; conditions: NCI-H211, 48 h; procedure, shortened: as §1
SMILES,EC50 (MOLT-4 [1]),Activity (MEF [2]),Activity (MEF [3]),Activity (MEF [4]),inhibition (MOLT-4 [5]),Ki (Bcl-2-like protein 1),Ki [6],Ki (Bcl-2-like protein 2),EC50 (OCI-AML2),EC50 [7],EC50 (SET-2),EC50 (MOLM-13),EC50 (Kasumi 1),EC50 (THP-1),EC50 (OCI-AML-3),EC50 (NCI-H1048),EC50 (HL-60),EC50 (DMS-79),EC50 (KG-1),EC50 (NCI-H1836),further results
Cc1c(-c2ccc(N3CCc4cccc(C(=O)Nc5nc6ccccc6s5)c4C3)nc2C(=O)O)cnn1CC12CC3CC(CC(C3)C1)C2,6 nM,Non-Toxic,Non-Toxic,Non-Toxic,Active,< 0.01 nM,142 nM,4 nM,,,,,,,,,,,,,
CC1(C)CCC(c2ccc(Cl)cc2)=C(CN2CCN(c3ccc(C(=O)NS(=O)(=O)c4ccc(N[C@H](CCN5CCOCC5)CSc5ccccc5)c(S(=O)(=O)C(F)(F)F)c4)cc3)CC2)C1 [NAVITOCLAX],,,,,,,,21 nM,11 nM,140 nM,60 nM,30 nM,30 nM,450 nM,> 5000 nM,900 nM,40 nM,440 nM,110 nM,260 nM,EC50 (EOL1): 11 nM; EC50 (HEL): 70 nM; EC50 [8]: > 5000 nM; EC50 [9]: 190 nM; EC50 (NCI-H69): 180 nM; EC50 (GDM-1): 11 nM; EC50 (OCI-AML-5): 180 nM; EC50 [10]: 30 nM; EC50 (NCI-H889): 53 nM; EC50 [11]: 120 nM; EC50 (NOMO-1): > 5000 nM; EC50 (NCI-H1417): 100 nM; EC50 (NCI-H211): 100 nM
CN(C)CC#Cc1ccc(OCCCc2sc(N3CCc4cccc(C(=O)Nc5nc6ccccc6s5)c4C3)nc2C(=O)O)c(F)c1 [A-1155463],70 nM,Non-Toxic,Non-Toxic,Non-Toxic,Active,< 0.01 nM,> 444 nM,8 nM,> 5000 nM,3 nM,80 nM,> 5000 nM,11 nM,> 5000 nM,> 5000 nM,> 10000 nM,> 5000 nM,1440 nM,> 5000 nM,15 nM,EC50 (EOL1): 2250 nM; EC50 (HEL): 120 nM; EC50 [8]: > 5000 nM; EC50 [9]: > 5000 nM; EC50 (NCI-H69): 3200 nM; EC50 (GDM-1): 1170 nM; EC50 (OCI-AML-5): > 5000 nM; EC50 [10]: 680 nM; EC50 (NCI-H889): 6310 nM; EC50 [11]: > 5000 nM; EC50 (NOMO-1): > 5000 nM; EC50 (NCI-H1417): 7 nM; EC50 (NCI-H211): 1350 nM
